{"source": "ChEMBL document CHEMBL4177642", "about": "“Cyclic perylene diimide: Selective ligand for tetraplex DNA binding over double stranded DNA” (Bioorg Med Chem, 2017)", "key": {"Quadruplex DNA [1]": {"tested_on": "Quadruplex DNA", "assay": "Binding affinity to human TA-core of telomeric sequence G-quadruplex DNA assessed as hypochromic shift at 500 nanometer at 5 uM in presence of 100 mM KCl by UV-vis spectrophotometric analysis relative to control", "assay_type": "nucleic-acid assay", "summary_of_the_method": "(§1)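 Absorption spectra at 25 °C of 5.0 μM ligand in 50 mM Tris-HCl pH 7.4, 0.10 M KCl, titrated with TA-core (0–15.7 μM) or CT-DNA (0–323.4 μM; concentration in base pairs).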"}, "Quadruplex DNA [2]": {"tested_on": "Quadruplex DNA", "assay": "Binding affinity to human TA-core of telomeric sequence G-quadruplex DNA assessed as red shift at 500 nanometer at 5 uM in presence of 100 mM KCl by UV-vis spectrophotometric analysis", "assay_type": "nucleic-acid assay", "summary_of_the_method": "as §1"}, "Quadruplex DNA [3]": {"tested_on": "Quadruplex DNA", "assay": "Binding affinity to human TA-core of telomeric sequence G-quadruplex DNA assessed as hyperchromic shift at 550 nanometer at 5 uM in presence of 100 mM KCl by UV-vis spectrophotometric analysis relative to control", "assay_type": "nucleic-acid assay", "summary_of_the_method": "as §1"}, "Calf thymus DNA [4]": {"tested_on": "Calf thymus DNA", "assay": "Binding affinity to calf thymus duplex DNA assessed as hypochromic shift at 500 nanometer at 5 uM in presence of 100 mM KCl by UV-vis spectrophotometric analysis relative to control", "assay_type": "ADME, nucleic-acid assay, Bos taurus", "details": "cattle", "summary_of_the_method": "as §1"}, "Calf thymus DNA [5]": {"tested_on": "Calf thymus DNA", "assay": "Binding affinity to calf thymus duplex DNA assessed as red shift at 500 nanometer at 5 uM in presence of 100 mM KCl by UV-vis spectrophotometric analysis", "assay_type": "ADME, nucleic-acid assay, Bos taurus", "details": "cattle", "summary_of_the_method": "as §1"}, "Calf thymus DNA [6]": {"tested_on": "Calf thymus DNA", "assay": "Binding affinity to calf thymus duplex DNA assessed as hyperchromic shift at 550 nanometer at 5 uM in presence of 100 mM KCl by UV-vis spectrophotometric analysis relative to control", "assay_type": "ADME, nucleic-acid assay, Bos taurus", "details": "cattle", "summary_of_the_method": "as §1"}, "Quadruplex DNA [7]": {"tested_on": "Quadruplex DNA", "assay": "Binding affinity to human TA-core of telomeric sequence G-quadruplex DNA assessed as stabilization of antiparallel G-quadruplex structure by measuring increase in intensities of positive band at 290 nanometer up to 7.5 uM in presence of K+ by CD spectroscopic method", "assay_type": "nucleic-acid assay"}, "Quadruplex DNA [8]": {"tested_on": "Quadruplex DNA", "assay": "Binding affinity to human TA-core of telomeric sequence G-quadruplex DNA assessed as stabilization of antiparallel G-quadruplex structure by measuring increase in intensities of negative band at 240 nanometer up to 7.5 uM in presence of K+ by CD spectroscopic method", "assay_type": "nucleic-acid assay"}, "Quadruplex DNA [9]": {"tested_on": "Quadruplex DNA", "assay": "Binding affinity to human TA-core of telomeric sequence G-quadruplex DNA assessed as stabilization of antiparallel structure formation up to 4.5 uM in presence of Na+ by CD spectroscopic method", "assay_type": "nucleic-acid assay"}, "Quadruplex DNA [10]": {"tested_on": "Quadruplex DNA", "assay": "Binding affinity to human TA-core of telomeric sequence G-quadruplex DNA assessed as stabilization of antiparallel structure formation up to 5 equiv by CD spectroscopic method", "assay_type": "nucleic-acid assay"}, "Calf thymus DNA [11]": {"tested_on": "Calf thymus DNA", "assay": "Binding affinity to calf thymus duplex DNA assessed as change in the intensities of positive band formation at 250 nm up to 10 uM in presence of K+ by CD spectroscopic method", "assay_type": "ADME, nucleic-acid assay, Bos taurus", "details": "cattle, 0.25 µM"}, "Calf thymus DNA [12]": {"tested_on": "Calf thymus DNA", "assay": "Binding affinity to calf thymus duplex DNA assessed as change in the intensities of negative band formation at 280 nm up to 10 uM in presence of K+ by CD spectroscopic method", "assay_type": "ADME, nucleic-acid assay, Bos taurus", "details": "cattle, 0.28 µM"}, "Quadruplex DNA [13]": {"tested_on": "Quadruplex DNA", "assay": "Binding affinity to human TA-core of telomeric sequence G-quadruplex DNA assessed as change in melting temperature at 1.5 uM in presence of K+ by spectrophotometric analysis", "assay_type": "nucleic-acid assay", "summary_of_the_method": "(§2)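 Melting of 1.5 μM TA-core followed by CD at 288 nm in 50 mM Tris-HCl pH 7.4 with 20 mM KCl or 20 mM NaCl. Run without or with 1.5 μM ligand (1:1 ligand:DNA), heating at 60 °C/h, data every 0.5 °C, 1 cm cell.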"}, "Quadruplex DNA [14]": {"tested_on": "Quadruplex DNA", "assay": "Binding affinity to human TA-core of telomeric sequence G-quadruplex DNA assessed as change in melting temperature at 1.5 uM in presence of Na+ by spectrophotometric analysis", "assay_type": "nucleic-acid assay", "summary_of_the_method": "as §2"}, "DNA": {"tested_on": "DNA", "assay": "Binding affinity to Escherichia coli pUC19 duplex DNA assessed as unwinding of supercoiled DNA up to 40 uM after 1 hr in presence of human topoisomerase-1 by agarose gel electrophoresis", "assay_type": "ADME, nucleic-acid assay", "summary_of_the_method": "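pUC19 plasmid (0.025 μg/μL) preincubated 5 min at 37 °C with human Topo I (0.25 units/μL, 0.01% BSA) in 35 mM Tris-HCl pH 8.0, 72 mM KCl, 5 mM MgCl2, 5 mM DTT, 5 mM spermidine. Ligand then added and incubated 1 h at 37 °C. Stopped with SDS, proteinase K digested, phenol/chloroform extracted, run on 1% agarose, GelStar-stained.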"}, "[15]": {"assay": "Inhibition of telomerase (unknown origin) by TRAP assay", "design": "species or system Homo sapiens", "summary_of_the_method": "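TRAP with a TRAPeze kit, using positive-control cell lysate (250 cells per reaction). Extension 30 °C 1 h, then 35 PCR cycles. Products run on 12.5% PAGE, GelStar-stained and analyzed per kit.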"}, "Calf thymus DNA [16]": {"tested_on": "Calf thymus DNA", "assay": "Binding affinity to calf thymus duplex DNA assessed as change in the intensities of positive band formation at 250 nm up to 10 uM by CD spectroscopic method", "assay_type": "ADME, nucleic-acid assay, Bos taurus", "details": "cattle, 0.25 µM"}, "Calf thymus DNA [17]": {"tested_on": "Calf thymus DNA", "assay": "Binding affinity to calf thymus duplex DNA assessed as change in the intensities of positive band formation at 250 nm up to 10 uM in presence of Na+ by CD spectroscopic method", "assay_type": "ADME, nucleic-acid assay, Bos taurus", "details": "cattle, 0.25 µM"}, "Calf thymus DNA [18]": {"tested_on": "Calf thymus DNA", "assay": "Binding affinity to calf thymus duplex DNA assessed as change in the intensities of negative band formation at 280 nm up to 10 uM in presence of Na+ by CD spectroscopic method", "assay_type": "ADME, nucleic-acid assay, Bos taurus", "details": "cattle, 0.28 µM"}, "Calf thymus DNA [19]": {"tested_on": "Calf thymus DNA", "assay": "Binding affinity to calf thymus duplex DNA assessed as change in the intensities of negative band formation at 280 nm up to 10 uM by CD spectroscopic method", "assay_type": "ADME, nucleic-acid assay, Bos taurus", "details": "cattle, 0.28 µM"}, "Quadruplex DNA [20]": {"tested_on": "Quadruplex DNA", "assay": "Binding affinity to human TA-core of telomeric sequence G-quadruplex DNA assessed as change in enthalpy at 100 uM in presence of K+ by isothermal titration calorimetric method", "assay_type": "nucleic-acid assay", "summary_of_the_method": "(§3)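 ITC at 25 °C: TA-core (10 μM in cell) annealed 95 °C 10 min, cooled 1.0 °C/min to 25 °C, in 50 mM AcOK-AcOH pH 5.5 (K+ lines) or AcONa-AcOH pH 5.5 (Na+ lines). Ligand at 100 μM in same buffer injected repeatedly (1.96 μL each). Solutions degassed 10 min; data fitted to an independent-site model.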"}, "Quadruplex DNA [21]": {"tested_on": "Quadruplex DNA", "assay": "Binding affinity to human TA-core of telomeric sequence G-quadruplex DNA assessed as change in enthalpy at 100 uM in presence of Na+ by isothermal titration calorimetric method", "assay_type": "nucleic-acid assay", "summary_of_the_method": "as §3"}, "Quadruplex DNA [22]": {"tested_on": "Quadruplex DNA", "assay": "Binding affinity to human TA-core of telomeric sequence G-quadruplex DNA assessed as change in entropy at 100 uM in presence of K+ by isothermal titration calorimetric method", "assay_type": "nucleic-acid assay", "summary_of_the_method": "as §3"}, "Quadruplex DNA [23]": {"tested_on": "Quadruplex DNA", "assay": "Binding affinity to human TA-core of telomeric sequence G-quadruplex DNA assessed as change in entropy at 100 uM in presence of Na+ by isothermal titration calorimetric method", "assay_type": "nucleic-acid assay", "summary_of_the_method": "as §3"}, "Quadruplex DNA [24]": {"tested_on": "Quadruplex DNA", "assay": "Binding affinity to human TA-core of telomeric sequence G-quadruplex DNA assessed as isosbestic point at 5 uM in presence of 100 mM KCl by UV-vis spectrophotometric analysis", "assay_type": "nucleic-acid assay", "summary_of_the_method": "as §1"}, "Calf thymus DNA [25]": {"tested_on": "Calf thymus DNA", "assay": "Binding affinity to calf thymus duplex DNA assessed as isosbestic point at 5 uM by UV-vis spectrophotometric analysis", "assay_type": "ADME, nucleic-acid assay, Bos taurus", "details": "cattle", "summary_of_the_method": "as §1"}, "[26]": {"assay": "Binding affinity to 27-mer DNA hairpin (unknown origin) at 100 uM in presence of K+ by isothermal titration calorimetric method"}, "[27]": {"assay": "Binding affinity to 27-mer DNA hairpin (unknown origin) at 100 uM in presence of Na+ by isothermal titration calorimetric method"}, "[28]": {"assay": "Selectivity ratio of binding constant for human TA-core of telomeric sequence G-quadruplex DNA to binding conctant for calf thymus duplex DNA"}, "[29]": {"tested_on": "double-stranded DNA oligonucleotide dsOligo (synthetic)", "assay": "Binding affinity to synthetic duplex DNA oligonucleotide dsOligo assessed as change in melting temperature at 1.5 uM in presence of K+ by spectrophotometric analysis"}, "[30]": {"tested_on": "double-stranded DNA oligonucleotide dsOligo (synthetic)", "assay": "Binding affinity to synthetic duplex DNA oligonucleotide dsOligo assessed as increase in melting temperature at 3 to 4.5 uM in presence of K+ by spectrophotometric analysis"}}, "note": "Active and inactive are the calls of the source. No cut-off for these calls is given here.", "data": [{"compound": "O=C1CCCCCC(=O)NCCCN2CCN(CCCN3C(=O)c4ccc5c6ccc7c8c(ccc(c9ccc(c4c59)C3=O)c86)C(=O)N(CCCN3CCN(CCCN1)CC3)C7=O)CC2", "values": [{"measurement": "Activity", "setting": "Quadruplex DNA [1]", "value": 42, "unit": "%"}, {"measurement": "Activity", "setting": "Quadruplex DNA [2]", "value": 13, "unit": "nm"}, {"measurement": "Activity", "setting": "Quadruplex DNA [3]", "value": 55, "unit": "%"}, {"measurement": "Activity", "setting": "Calf thymus DNA [4]", "value": 50, "unit": "%"}, {"measurement": "Activity", "setting": "Calf thymus DNA [5]", "value": 8, "unit": "nm"}, {"measurement": "Activity", "setting": "Calf thymus DNA [6]", "value": 29, "unit": "%"}, {"measurement": "Activity", "setting": "Quadruplex DNA [7]", "value": "Active"}, {"measurement": "Activity", "setting": "Quadruplex DNA [8]", "value": "Active"}, {"measurement": "Activity", "setting": "Quadruplex DNA [9]", "value": "Active"}, {"measurement": "Activity", "setting": "Quadruplex DNA [10]", "value": "Active"}, {"measurement": "Activity", "setting": "Calf thymus DNA [11]", "value": "Not Active"}, {"measurement": "Activity", "setting": "Calf thymus DNA [12]", "value": "Not Active"}, {"measurement": "ΔTm", "setting": "Quadruplex DNA [13]", "value": 21, "unit": "°C"}, {"measurement": "ΔTm", "setting": "Quadruplex DNA [14]", "value": 14, "unit": "°C"}, {"measurement": "Activity", "setting": "DNA", "value": "Not Active"}, {"measurement": "IC50", "setting": "[15]", "value": 240, "unit": "nM"}, {"measurement": "Activity", "setting": "Calf thymus DNA [16]", "value": "Not Active"}, {"measurement": "Activity", "setting": "Calf thymus DNA [17]", "value": "Not Active"}, {"measurement": "Activity", "setting": "Calf thymus DNA [18]", "value": "Not Active"}, {"measurement": "Activity", "setting": "Calf thymus DNA [19]", "value": "Not Active"}, {"measurement": "deltaH", "setting": "Quadruplex DNA [20]", "value": -6.71, "unit": "kcal/mol"}, {"measurement": "deltaH", "setting": "Quadruplex DNA [21]", "value": -7.14, "unit": "kcal/mol"}, {"measurement": "-TdeltaS", "setting": "Quadruplex DNA [22]", "value": -1.56, "unit": "kcal/mol"}, {"measurement": "-TdeltaS", "setting": "Quadruplex DNA [23]", "value": -1.7, "unit": "kcal/mol"}, {"measurement": "Activity", "setting": "Quadruplex DNA [24]", "value": 510, "unit": "nm"}, {"measurement": "Activity", "setting": "Calf thymus DNA [25]", "value": 520, "unit": "nm"}, {"measurement": "Activity", "setting": "[26]", "value": "inactive"}, {"measurement": "Activity", "setting": "[27]", "value": "inactive"}, {"measurement": "Selectivity ratio", "setting": "[28]", "value": 900}, {"measurement": "deltaTm", "setting": "[29]", "value": -1, "unit": "°C"}, {"measurement": "Activity", "setting": "[30]", "value": "Not Active"}]}]}
